Values joined by “and” are separate entries in the source; they are usually repeats but may differ in a detail not shown here. Equal values may be shown once. Read-outs that look alike come from different tables or passages of the source.
Experiments:
[1] = rats; administration for 10 days; effects reversible; cited from earlier work
[2] = monkeys; administration for 10 days; effects reversible; cited from earlier work
U87-MG cells [3] = conditions: in vitro; cited from earlier work
GBM flank xenografts = conditions: ISA27 alone; cited from earlier work
[4] = Dose-response curves of nutlin enantiomers; conditions: nutlin3a vs nutlin3b; data not shown
[5] = Nutlin3a concentrations in normal brain and intracranial tumor tissue; format: in vivo, NSG mice; conditions: 100 mg/kg nutlin3a; 4 hours
Procedure, shortened: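 NSG mice carried GBM10, GBM43 or SK28 melanoma cells implanted stereotactically in the right cerebral hemisphere. At 21 days post-implantation, mice received 100 mg/kg nutlin3a orally; tumor-free mice were dosed likewise. After 4 h, plasma and brains were collected and the tumor area was excised. Samples were frozen at −80°C, extracted by liquid-liquid extraction, and assayed by HPLC-MS/MS. Each point is one mouse.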

[6] = test system: GBM10 intracranial tumors; test: Survival in orthotopic intracranial GBM10 xenograft model; format: in vivo, NSG mice
GBM10 cells [7] = test: Wound-healing assay; format: cell-based, human; conditions: 25 μM TMZ, 10 μM nutlin3a; 12 hours
Procedure, shortened: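 GBM10 monolayers at 80–90% confluence were scratched with a pipette tip. Debris was washed off with medium, cells were rinsed in serum-free DMEM, and the gap was photographed at hour 0. Cells were then cultured in DMEM with 10% FBS containing vehicle, 25 μM TMZ, 10 μM nutlin3a, or the combination for 12 h. The marked gap was imaged every 2 h and its width measured. Three repeats.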

GBM10 cells [8] = test: Matrigel invasion assay; format: cell-based, human; conditions: 25 μM TMZ, 10 μM nutlin3a; 8 hours
U87-MG cells [9] = test: Apoptosis assay; format: cell-based, human; conditions: 25 μM TMZ, 1.25 or 5 μM nutlin3a; Day 5 posttreatment
Procedure, shortened: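 U87-MG cells were treated with vehicle, 25 μM TMZ, 1.25 or 5 μM nutlin3a (DMSO stock diluted in medium), or TMZ/nutlin3a combinations. TMZ was dissolved in PBS or medium and used immediately. On Day 5 post-treatment, cells were stained with Annexin V-FITC and 7-AAD. Early apoptotic and late apoptotic/necrotic fractions were quantified by flow cytometry.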

U87-MG cells [10] = test: Western blot analysis of target proteins and cell cycle markers; format: cell-based, human
Procedure, shortened: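 U87-MG cells were treated with vehicle, 25 μM TMZ, 5 μM nutlin3a, or the combination for 24 h or 72 h. RIPA lysates were resolved on 4–20% SDS-PAGE and transferred to nitrocellulose. Primary antibodies were used at 1:1000 and HRP secondaries at 1:5000, with chemiluminescent film detection. Densitometry was normalized to loading control and expressed relative to vehicle. Six independent experiments at 24 h; two at 72 h.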

GBM10 cells [11] = test: Western blot analysis of target proteins and cell cycle markers; format: cell-based, human
Procedure, shortened: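 Cultured GBM10 cells were treated with vehicle, 25 μM TMZ, 10 μM nutlin3a, or the combination for 72 h (cell-cycle markers). A second set received 200 μM TMZ plus 2 μM nutlin3a for 24, 48 or 72 h. RIPA lysates were run on 4–20% SDS-PAGE and transferred to nitrocellulose. Primary antibodies were used at 1:1000 and HRP secondaries at 1:5000, with chemiluminescent detection. Densitometry was normalized to loading control relative to vehicle (24 h: 3 independent experiments).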

GBM10 flank tumors = test: Western blot analysis of GBM10 flank tumor lysates; format: in vivo, NSG mice; conditions: 66 mg/kg TMZ, 100 mg/kg nutlin3a, 3 consecutive days; for MDM2 and p53 levels in tumors: 2 hours after last dose
Procedure, shortened: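 NSG mice received 5 × 10^6 GBM10 cells in the right flank. At approximately 200 mm3, mice were dosed orally for 3 consecutive days with vehicle, 66 mg/kg TMZ, 100 mg/kg nutlin3a (methylcellulose/Tween 80), or the combination. Tumors were harvested 2 h after the last dose. Lysates were made in RIPA buffer with protease/phosphatase inhibitors, run on 4–20% SDS-PAGE, and transferred to nitrocellulose. Detection was by HRP-chemiluminescence, with densitometry normalized to loading control.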

[12] = murine bone marrow; cited from earlier work
U87-MG flank xenografts = test: Efficacy in ectopic U87-MG flank xenografts; format: in vivo, NSG mice; conditions: 5 mg/kg TMZ, 100 mg/kg nutlin3; 2 treatment cycles
Procedure, shortened: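 NSG mice received 4 × 10^6 U87-MG cells in the right flank. At approximately 150 mm3, tumor-bearing mice were randomized into cohorts of 6–8. Dosing was oral: vehicle, 5 mg/kg TMZ, 100 mg/kg racemic nutlin3, or the combination, for 2 treatment cycles. Caliper measurements were taken twice weekly, and volume = (α2 × β)/2 (α shorter, β longer dimension). Data are mean ± SEM.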

[13] = format: in vivo, NSG mice; conditions: peripheral blood, three cycles
[14] = Pharmacokinetic analysis of nutlin3 in NSG mice; format: in vivo
Procedure, shortened: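 Racemic nutlin3 was given orally to NSG mice. Plasma was collected, flash-frozen and kept at −80°C. Drug was recovered by liquid-liquid extraction and quantified by HPLC-MS/MS (API 4000) to derive pharmacokinetic parameters.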

[15] = Nutlin3 concentration in U87-MG flank xenografts; format: in vivo, NSG mice; conditions: 4 hours postadministration
Procedure, shortened: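 Tumors from NSG mice bearing U87-MG flank xenografts were collected 4 h after oral nutlin3 dosing. A vehicle-treated tumor served as background control. Samples were flash-frozen and stored at −80°C. Nutlin3 was recovered by liquid-liquid extraction and quantified by HPLC-MS/MS (API 4000), with caylin as internal standard. Two tumor samples were analyzed.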

[16] = 25 μM TMZ, 5 μM nutlin3a, 24 hours

## CCOc1cc(C(C)(C)C)ccc1C1=N[C@@](C)(c2ccc(Cl)cc2)[C@@](C)(c2ccc(Cl)cc2)N1C(=O)N1CCN(CCCS(C)(=O)=O)CC1 [RG7112]
[1]
  Platelet production: decreased platelet production
[2]
  Platelet production: decreased platelet production

## O=C1[C@@H]2CS[C@@]3(C(=O)Nc4ccccc43)N2C(=O)N1Cc1ccc(Cl)cc1 [ISA27]
U87-MG cells [3]
  Interaction with TMZ to kill U87-MG cells: synergized
GBM flank xenografts
  Growth of GBM flank xenografts: inhibited growth

## COc1ccc(C2=N[C@@H](c3ccc(Cl)cc3)[C@@H](c3ccc(Cl)cc3)N2C(=O)N2CCNC(=O)C2)c(OC(C)C)c1 [nutlin3a]
[4]
  Relative potency of enantiomers: more potent enantiomer
[5]
  Nutlin3a levels in brain tumor tissues versus normal brain tissue: higher levels
[6]; 100 mg/kg nutlin3a twice daily, 2 consecutive 5-day cycles
  Survival of mice with intracranial GBM tumors, single agent: did not increase survival
GBM10 cells [7]
  GBM10 migration: significantly inhibited
GBM10 cells [8]
  GBM10 invasion: significantly inhibited
U87-MG cells [9]
  Early and late apoptotic/necrotic cells compared with control or TMZ alone: significant increases
U87-MG cells [10]; 5 μM nutlin3a, 25 μM TMZ, 72 hours
  Cell cycle arrest by cell cycle–specific markers (pRb S780, pHH3, TopoIIα): arrested in G0/G1
U87-MG cells [10]; [16]
  Levels of total p53, p53 (S15) and MDM2: increased
  p21 levels: increased
U87-MG cells [10]; 72 hours
  APE1 level: decreased
GBM10 cells [11]; 10 μM nutlin3a, 25 μM TMZ, 72 hours
  Cell cycle arrest by cell cycle–specific markers (pRb S780, pHH3, TopoIIα): arrested in G0/G1
GBM10 cells [11]; 200 μM TMZ, 2 μM nutlin3a, 24 hours
  MDM2 and p21 levels: significantly increased
GBM10 flank tumors
  MDM2 and p53 levels in tumors: increased
[12]
  Nutlin3a detected in bone marrow: low levels

## Cn1nnc2c(C(N)=O)ncn2c1=O [TMZ, temozolomide]
U87-MG flank xenografts
  Tumor growth / tumor volume compared with vehicle: significant decrease in tumor volume
[6]; 66 mg/kg TMZ once daily, 100 mg/kg nutlin3a, 2 cycles, p < 0.05
  Survival compared with vehicle or nutlin3a: significantly increased
[6]; three 5-day cycles
  Increase in survival compared with vehicle-treated mice: approximately 13%
[13]; Day 30 and Day 43
  White and red blood cell counts compared with vehicle-treated mice: significant decrease
[13]; Day 30 only
  Platelets: significantly decreased
U87-MG cells [10]; [16]
  Levels of total p53, p53 (S15) and MDM2: increased
U87-MG cells [10]; 72 hours
  APE1 level: decreased
GBM10 flank tumors
  p53 (S15) levels in tumors: increased
  MDM2 and p53 levels in tumors: increased

## COc1ccc(C2=N[C@@H](c3ccc(Cl)cc3)[C@@H](c3ccc(Cl)cc3)N2C(=O)N2CCNC(=O)C2)c(OC(C)C)c1 [nutlin3]
[14]; NSG, mouse, in vivo, po
  Cmax: 20400 ng/mL and 37 µM
  Tmax: 1 h
  Vd/F: 0.113 L
  half-life: 4.5 h
[14]; racemic nutlin3, NSG mice
  Cl/F: 0.29 mL/min
[15]
  Nutlin3 in U87-MG flank xenografts: detected
U87-MG flank xenografts
  Tumor growth / tumor volume compared with vehicle: significantly slowed tumor growth
